Series [1] deals with R4A antibody binding to murine glomeruli. Nature of the series: Kidney glomeruli R4A binding assay. On the set-up: species or system mouse. The conditions noted are these: R4A 20 µg/mL preincubated with compound at 50 µM. The essentials: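 Glomeruli isolated from mice and adhered to glass slides. R4A was preincubated with test compound for 1 h at 37 °C, then applied to the glomeruli for 1 h at room temperature. Slides were washed with PBS. Bound antibody was detected with FITC-conjugated anti-mouse IgG and imaged by fluorescence microscopy.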

The test system of series [2] is R4A monoclonal antibody (anti-dsDNA) binding to DWEYS peptide. In words: Competitive inhibition ELISA: R4A antibody binding to DWEYS-coated plates. On the set-up: species or system mouse. In short, it runs like this:
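D-DWEYS peptide at 20 µg/mL in PBS pH 7.2 coated overnight at 37 °C, uncovered; blocked with 3% BSA/PBS 1 h at 37 °C. R4A (20 µg/mL) preincubated with test compound at varying concentrations 1 h at 37 °C, then added to washed wells 1 h at 37 °C. AP-goat anti-mouse IgG 1:1000, 1 h RT; pNPP substrate 30–60 min; absorbance at 405 nm.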

A short description of series [3]: Preliminary pharmacokinetics after intravenous or oral dosing. The format is in vivo. The conditions noted are these: iv 1 mg/kg or oral gavage 10 mg/kg, male CD-1 mice.
Series [4] deals with NZB/W F1 mice (SLE model). In words: NZB/W F1 lupus model efficacy testing. It counts as in vivo, mouse. The essentials: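 Female NZB/W F1 mice, randomised to groups (initially n = 10/group), dosed from 22 weeks of age, before severe proteinuria, with test compound or vehicle at 5 mg kg−1 day−1 as two daily ip injections (2.5 mL/kg each). Weekly body weight; proteinuria every 2 weeks; serum stored at −70 °C. Blinded kidney histology scored glomerular sclerosis, cellularity, crescents and interstitial inflammation.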

Series [5] concerns R4A antibody neurotoxicity in hippocampal neurons. Nature of the series: Neurotoxicity model: R4A injected into hippocampus, TUNEL staining. The conditions noted are these: R4A 20 µg/mL preincubated with 50 µM compound, injected into mouse hippocampus. It counts as in vivo. The essentials: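 Male C57BL/6 mice (30–34 g) under 2.5% avertin ip received a 2 µL stereotaxic injection into the dorsal hippocampus (CA1) of R4A (20 µg/mL) preincubated with vehicle or test compound (50 µM).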

Where [6] appears, read: 5 mg/kg chronic dosing, NZB/W F1 mice, versus vehicle.

As for `Cc1c(O)cccc1C(=O)N[C@@H](CSc1ccccc1)[C@H](O)CN1C[C@H]2CCCC[C@H]2C[C@H]1C(=O)NC(C)(C)C` [Compound 2, nelfinavir, reference compound], the “R4A binding to glomerular antigens” value in series [1] is “diminished binding to glomerular antigens”. Besides, the “Inhibition of R4A / anti-dsDNA antibody binding in ELISA (qualitative)” value in series [2] was “dose-dependently inhibited the binding of anti-dsDNA antibodies to target antigens”.
For the compound `Cc1cccc(C)c1OCC(=O)N[C@@H](Cc1ccccc1)[C@@H](O)C[C@H](Cc1ccccc1)NC(=O)[C@H](C(C)C)N1CCCNC1=O` [Compound 3, lopinavir], the “Inhibition of R4A / anti-dsDNA antibody binding in ELISA (qualitative)” value in series [2] is given as “dose-dependently inhibited the binding of anti-dsDNA antibodies to target antigens”.
Take `CC(C)(C)NC[C@@H]1CC2CCCCC2CN1C[C@@H](O)[C@H](Cc1ccccc1)NC[C@H](CCN)NCC1Nc2ccccc2CC1O` (stereo partly drawn) [Compound 5, 2-{[3-Amino-1-({1-benzyl-3-[3-(tert-butylamino-methyl)-octahydro-isoquinolin-2-yl]-2-hydroxy-propylamino}-methyl)-propylamino]-methyl}-1,2,3,4-tetrahydro-quinolin-3-ol]: in series [3], the “PK profile (comparative)” value was “exhibited the best PK profile” and the “Tolerability in PK study” value is listed as “well tolerated at the administered dose levels”. In addition, in series [4] (5 mg kg−1 day−1 b.i.d. ip, NZB/W F1 mice), the Onset of disease entry is reported as “delayed onset of disease (26–36 weeks)”. Also, the “Body weights versus vehicle” value in series [4] (5 mg kg−1 day−1 in two daily ip injections, female NZB/W F1 mice from 22 weeks of age) is recorded as “similar”. In series [4] (setting [6]), the Kidney histology entry is reported as “preserved histology” and the “Mouse IgG staining (autoantibody deposition) in glomeruli” value is listed as “significantly less staining for mouse IgG”. Besides, the “Serum anti-DWEYS reactivity” value in series [4] (5 mg/kg chronic dosing, NZB/W F1 mice, versus vehicle sera) is recorded as “higher anti-DWEYS reactivity”. For the same compound, the “Combined kidney pathology score” value in series [4] (blinded histopathology, 60 weeks, versus vehicle, p < 0.05) is given as “significantly lower standard combined pathology scores”. Besides, the “R4A binding to glomerular antigens” value in series [1] is “decreased the binding of R4A to kidney tissue”. Besides, in series [5], the “Neurotoxic effect of R4A (TUNEL staining, neuronal apoptosis)” value was “abrogated this neurotoxic effect”.
For `Cc1c(O)cccc1CN[C@@H](CSc1ccccc1)[C@H](O)CN1C[C@H]2CCCC[C@H]2C[C@H]1CNC(C)(C)C` [Compound 6, 3-({3-[3-(tert-Butylaminomethyl)octahydroisoquinolin-2-yl]-2-hydroxy-1-phenylsulfanylmethylpropylamino}methyl)-2-methylphenol], the “R4A binding to glomerular antigens” value in series [1] is “decreased the binding of R4A to kidney tissue”. Further, in series [5], the “Neurotoxic effect of R4A (TUNEL staining, neuronal apoptosis)” value is “abrogated this neurotoxic effect”.
As to `CNCCCN[C@H](CN[C@@H](Cc1ccccc1)C[C@H](O)[C@H](Cc1ccccc1)NCCOc1c(C)cccc1C)C(C)C` [Compound 7, 2-[2-(2,6-Dimethylphenoxy)ethylamino]-5-[3-methyl-2-(3-methylaminopropylamino)butylamino]-1,6-diphenylhexan-3-ol], the “R4A binding to glomerular antigens” value in series [1] is “decreased the binding of R4A to kidney tissue”.
For “saquinavir [Compound 1, reference compound]”, the “R4A binding to glomerular antigens” value in series [1] is on record as “diminished binding to glomerular antigens”. Further, the “Inhibition of R4A / anti-dsDNA antibody binding in ELISA (qualitative)” value in series [2] was “dose-dependently inhibited the binding of anti-dsDNA antibodies to target antigens”.

For the origin of these results see article PMC5592695 (Journal of medicinal chemistry, 2016).
